This excerpt belongs to a sample that is enriched for hits.
INS promoter act: TRM-6 insulin promoter activation; TRM-6 cells (human fetal islet line), insulin promoter eGFP reporter, imaging; plate-scaled: unstimulated 0, stimulated control 100; activation, % at 2 µM; 130,000 tested, 0.81% active;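 active means activation at 2 µM above a set limit, confirmed on inspection of the cell images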;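 further: share of cells whose green reporter signal exceeds an intensity cutoff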
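Test system: TRM-6 insulin promoter–eGFP reporter cells / Quantity: 1,000 cells per well / Reagent: tamoxifen inducer, 0.75 µM, in seeding medium / Compound dosing: 2 µM final, single concentration / Schedule: overnight tamoxifen, then two-day compound incubation at 37 °C / Measured by: automated fluorescence imaging of paraformaldehyde-fixed, Hoechst-counterstained cells, green channel / Read-out: percent activation from GFP-positive cell fraction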
Of the large screens only hits and unclear results are named; the others gave an inactive call.

CCn1c(=NC(=O)CSC(C)=O)sc2cc(F)ccc21	INS promoter act 79.3
O=C(/C=C/c1ccc([N+](=O)[O-])s1)N1CCCCC1	INS promoter act 328
Cc1cccc(N2CCN(C(=O)C(C)n3nc(C)n4c(cc5occc54)c3=O)CC2)c1C (configuration not stated)	none
CCc1ccccc1N(CC(=O)NCc1ccco1)C(=O)c1snc(C(N)=O)c1N	INS promoter act 164
Cc1nc(C)c(/C(O)=C/c2nc3ccccc3oc2=O)s1	none
Cc1ccc(Sc2ncccc2COC(=O)Nc2c(C)cccc2C)cc1	none
COC(=O)Cn1c(=NC(=O)c2cc(OC)cc(OC)c2)sc2cc(OC)ccc21	none
CCCCN1C(=O)C2(NNc3ccccc3O2)c2ccccc21 (configuration not stated)	INS promoter act 170
COc1ccc(-c2cc(C(F)(F)F)nc(-n3ccnc3C)n2)cc1	none
O=C(N1CCOCC1)C(F)(F)C(=O)N1CCOCC1	none
COC(=O)C1=C(C)N(CCCC(=O)O)C(=O)NC1c1cccs1 (configuration not stated)	INS promoter act 295
Cc1cc(Cl)cc(Cl)c1OCCOc1cccc2cccnc12	INS promoter act 84
Cc1ccc(Nc2nc3nonc3[nH]c2=O)cc1Cl	none
CCCN1C(=O)/C(=C\C=C2/Sc3ccccc3N2CC)SC1=S	INS promoter act 387.8
CCCCOc1ccc(C2C3CN(C(=O)OCC)CC=C3C(C#N)=C(N)C2(C#N)C#N)cc1OC (configuration not stated)	none
CC(=O)Nc1ccc(N(C(=O)CNC(=O)c2cccs2)C(C(=O)NC(C)(C)C)c2ccccc2)cc1 (configuration not stated)	none
OC(CNCC1CCCO1)Cn1c2ccc(Cl)cc2c2cc(Cl)ccc21 (configuration not stated)	INS promoter act 88.9
OCCN(Cc1ccccc1)CC1CC2C=CC1C2 (configuration not stated)	none
COC(=O)c1[nH]c2ccc(C)cc2c1NC(=O)CN1CCCc2ccccc21	none
CCOC(=O)Cc1csc(NC(=O)CSc2nc(N)c3c(C)c(C)sc3n2)n1	none
N#Cc1cccc(Cn2nnc(-c3ccccc3)n2)c1	none
S=C(Nc1ccccc1)N1CCCCCCC1	none
Cc1cc2cc3c(cc2nc1SCC(=O)Nc1ccccc1)CCC3	none
Cn1ncc(N=Cc2ccc([N+](=O)[O-])cc2)c1C(=O)N1CCOCC1	none
Cc1ccc(/C=C/C(=O)NCCc2c[nH]c3ccccc23)o1	INS promoter act 466.7
Cc1nn(-c2ccccc2)c(C)c1/C=N/n1c(-c2ccc(Cl)cc2)n[nH]c1=S	none
CCN1CCCc2cc(CN(CCN3CCOCC3)C(=S)Nc3ccccc3C)ccc21	none
O=C(COc1ccc([N+](=O)[O-])cc1)N/N=C/c1cc([N+](=O)[O-])ccc1N1CCOCC1	none
CC(C)=N/N=C(\c1cccc([N+](=O)[O-])c1)C12CN3CN(CN(C3)C1)C2	none
CNC(=S)N(CCc1ccc(OC)c(OC)c1)Cc1cc2c(C)cc(C)cc2[nH]c1=O	none
Cc1ccc2nc(C(=O)N3CCc4c([nH]c5ccccc45)C3c3ccccn3)cn2c1 (configuration not stated)	none
C=CCNC(=O)CN(c1cccc(Br)c1)S(C)(=O)=O	none
COc1ccccc1NS(=O)(=O)c1cc([N+](=O)[O-])ccc1N/N=C/c1c[nH]c2ccccc12	INS promoter act 264
COc1ccc(CNC(=O)c2cccc(-c3ccc(C)c4ccccc34)n2)cc1	none
CCn1c(SCC(=O)Nc2nc3ccc(C)cc3s2)nc2c(c1=O)SC(C)C2 (configuration not stated)	none
CC1CCN(S(=O)(=O)c2ccc(C(=O)Nc3nnc(-c4ccccn4)o3)cc2)CC1	none
COCCSc1nnc(NC(=O)CSCc2ccccc2)s1	none
Cc1nn(CC(O)Cn2cnc3c2c(=O)n(C)c(=O)n3C)c(C)c1Br (configuration not stated)	none
Cc1ccc(C)c(S(=O)(=O)NCC(=O)Nc2sc3c(c2C(N)=O)CCC(C)C3)c1 (configuration not stated)	none
COc1cccc(CSc2nnc(-c3ccc(F)cc3)o2)c1	none
Cc1cc(C)cc(Nc2c(F)c(F)c(F)c(F)c2C(=O)O)c1	none
Cc1ccc(-c2nnc(C)c(N3CCOCC3)n2)cc1	none
Cc1ccsc1C(=O)Nc1cccc(S(=O)(=O)N(C)C)c1	INS promoter act 430.8
O=C1C(C2=C(O)c3ccccc3C2=O)=Nc2ccccc21	INS promoter act 440
CC(=O)N1CCC2(CC1)CC(=O)c1cc(OCC(=O)N3CCOCC3)ccc1O2	none
COc1ccccc1NC(=O)c1cc(Cl)ccc1NC(=O)c1ccco1	none
CCC(=O)NC(Nc1ccccn1)(C(=O)OC)C(F)(F)F (configuration not stated)	none
COC(=O)Cc1ccc(O)c(N)c1	none
Cc1nc(COC(=O)c2c(C)nn(-c3ccccc3)c2C)cs1	none
CNc1nc(N/N=C/c2ccc([N+](=O)[O-])cc2)nc(Nc2ccccc2)n1	none
OCc1nc2ccccc2n1CCCOc1ccccc1	none
C=CCNC(=S)Nc1sc2c(c1C#N)CCCC2	none
c1ccc(-c2cc(-c3nnc4n3N=C(c3ccc5ccccc5c3)CS4)[nH]n2)cc1	none
